# Results reported in ChEMBL document CHEMBL3091379, “A selective mitochondrial-targeted chlorambucil with remarkable cytotoxicity in breast and pancreatic cancers” (J Med Chem, 2013).
# The source made the active and inactive calls. The calls are words filed in the database; no cut-off is given here.
# What was measured:
# [1] = test system: MCF7; experiment: Cytotoxicity against human MCF7 cells after 72 hrs by MTT assay; assay type: functional, cell-based; conditions: MCF7, 72 h
# Method in brief: (§1)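 Cells seeded at 4 × 10^3 per well, adhered overnight, then exposed continuously for 72 h. Media refreshed, MTT added to 0.3 mg/mL final, 4 h at 37 °C. Formazan dissolved in DMSO and read at 570 nm. IC50 taken from log concentration vs % nonviable cells; triplicate wells. Rho θ lines grown with 50 μg/mL uridine.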
# [2] = Antitumor activity against human MIAPaCa2 cells xenografted in athymic nude mouse assessed as inhibition of tumor growth at 10 mg/kg, ip administered 5 times a week for 36 days; assay type: functional; conditions: MIA PaCa-2, ip, 864 h, route intraperitoneal, read-out: TGI
# Method in brief: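 Established subcutaneous xenografts (2 × 10^6 cells in 1:1 matrigel–basal DMEM, right rear flank) in 4−6 week old mice; randomized at ~100 mm3, n = 6 per group. Dosed ip 10 mg/kg five times weekly; DMSO stock diluted in saline or sesame oil. Caliper volume V = d2 × D/2. Unpaired Student's t-test vs vehicle at day 36.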
# [3] = test system: MDA-MB-468; experiment: Cytotoxicity against human MDA-MB-468 cells after 72 hrs by MTT assay in presence of NAC; assay type: functional, cell-based; conditions: MDA-MB-468, 72 h
# [4] = test system: MIA PaCa-2; experiment: Induction of nuclear DNA damage in human MIAPaCa2 cells assessed as increase in gammaH2A.X expression after 24 hrs by Western blotting analysis in presence of NAC relative to control; assay type: functional
# [5] = test system: MIA PaCa-2; experiment: Induction of nuclear DNA damage in human MIAPaCa2 cells assessed as increase in gammaH2A.X expression after 24 hrs by Western blotting analysis relative to control; assay type: functional
# [6] = test system: MDA-MB-468; experiment: Induction of nuclear DNA damage in human MDA-MB-468 cells assessed as increase in gammaH2A.X expression at 20 uM by Western blotting analysis; assay type: functional, cell-based; conditions: TDE = time-dependent effect
# [7] = test system: MIA PaCa-2; experiment: Induction of nuclear DNA damage in human MIAPaCa2 cells assessed as increase in gammaH2A.X expression at 75 uM by Western blotting analysis; assay type: functional, cell-based; conditions: TDE = time-dependent effect
# [8] = Cell cycle arrest in human MIAPaCa2 cells assessed as increase of […] cells at 20 uM after 24 to 72 hrs by flow cytometry; assay type: functional, cell-based; conditions: MIA PaCa-2
# Method in brief: (§2)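 Cells in 6-well dishes exposed to 2 or 20 μM for 0−72 h, trypsinized, PBS-washed, fixed and permeabilized in 70% ethanol. Stained with 10 μg/mL propidium iodide plus 100 μg/mL RNase A. DNA content read by flow cytometry with 488 nm excitation and 575/26 nm bandpass.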
# [9] = Cell cycle arrest in human MIAPaCa2 cells assessed as accumulation at G2/M phase at 20 uM after 24 to 48 hrs by flow cytometry; assay type: functional, cell-based; conditions: MIA PaCa-2; method in brief: as §2
# [10] = test system: MDA-MB-231; experiment: Cytotoxicity against mitochondrial DNA-deficient human MDA-MB-231 rho theta-W02 cells after 72 hrs by MTT assay; assay type: functional, cell-based; conditions: MDA-MB-231, 72 h; method in brief: as §1
# [11] = test system: MDA-MB-435; experiment: Cytotoxicity against mitochondrial DNA-deficient human MDA-MB-435 rho theta-W02 cells after 72 hrs by MTT assay; assay type: functional, cell-based; conditions: MDA-MB-435, 72 h; method in brief: as §1
# [12] = test system: MDA-MB-435; experiment: Cytotoxicity against mitochondrial DNA-deficient human MDA-MB-435 rho theta-W01 cells after 72 hrs by MTT assay; assay type: functional, cell-based; conditions: MDA-MB-435, 72 h; method in brief: as §1
# [13] = Cytotoxicity against human BxPC3 cells after 72 hrs by MTT assay; assay type: functional, cell-based; conditions: BXPC-3, 72 h; method in brief: as §1
# [14] = Cytotoxicity against human MIAPaCa2 cells after 72 hrs by MTT assay; assay type: functional, cell-based; conditions: MIA PaCa-2, 72 h; method in brief: as §1
# [15] = test system: BT-474; experiment: Cytotoxicity against human BT474 cells after 72 hrs by MTT assay; assay type: functional, cell-based; conditions: BT-474, 72 h
# [16] = test system: BT-549; experiment: Cytotoxicity against human BT549 cells after 72 hrs by MTT assay; assay type: functional, cell-based; conditions: BT-549, 72 h; method in brief: as §1
# [17] = Cytotoxicity against human SKBR3 cells after 72 hrs by MTT assay; assay type: functional, cell-based; conditions: SK-BR-3, 72 h; method in brief: as §1
# [18] = Cytotoxicity against human Hs578T cells after 72 hrs by MTT assay; assay type: functional, cell-based; conditions: Hs-578T; method in brief: as §1
# [19] = Cytotoxicity against human CAMA1 cells after 72 hrs by MTT assay; assay type: functional, cell-based; conditions: CAMA-1, 72 h; method in brief: as §1
# [20] = test system: MDA-MB-468; experiment: Cytotoxicity against human MDA-MB-468 cells after 72 hrs by MTT assay; assay type: functional, cell-based; conditions: MDA-MB-468, 72 h; method in brief: as §1
# [21] = test system: MDA-MB-435; experiment: Cytotoxicity against wild type human MDA-MB-435 cells after 72 hrs by MTT assay; assay type: functional, cell-based; conditions: MDA-MB-435, 72 h; method in brief: as §1
# [22] = test system: MDA-MB-231; experiment: Cytotoxicity against wild type human MDA-MB-231 cells after 72 hrs by MTT assay; assay type: functional, cell-based; conditions: MDA-MB-231, 72 h; method in brief: as §1
# [23] = test system: BXPC-3; experiment: Sensitivity ratio of chlorambucil IC50 to compound IC50 for human BxPC3 cells; assay type: functional
# [24] = test system: BT-474; experiment: Sensitivity ratio of chlorambucil IC50 to compound IC50 for human BT474 cells; assay type: functional
# [25] = test system: MIA PaCa-2; experiment: Sensitivity ratio of chlorambucil IC50 to compound IC50 for human MIAPaCa2 cells; assay type: functional
# [26] = test system: BT-549; experiment: Sensitivity ratio of chlorambucil IC50 to compound IC50 for human BT549 cells; assay type: functional
# [27] = test system: SK-BR-3; experiment: Sensitivity ratio of chlorambucil IC50 to compound IC50 for human SKBR3 cells; assay type: functional
# [28] = test system: Hs-578T; experiment: Sensitivity ratio of chlorambucil IC50 to compound IC50 for human Hs 578T cells; assay type: functional
# [29] = test system: CAMA-1; experiment: Sensitivity ratio of chlorambucil IC50 to compound IC50 for human CAMA1 cells; assay type: functional
# [30] = test system: MDA-MB-468; experiment: Sensitivity ratio of chlorambucil IC50 to compound IC50 for human MDA-MB-468 cells; assay type: functional
# [31] = test system: MDA-MB-231; experiment: Sensitivity ratio of chlorambucil IC50 to compound IC50 for human MDA-MB-231 cells; assay type: functional
# [32] = test system: MCF7; experiment: Sensitivity ratio of chlorambucil IC50 to compound IC50 for human MCF7 cells; assay type: functional
# [33] = test system: MDA-MB-435; experiment: Sensitivity ratio of chlorambucil IC50 to compound IC50 for wild type human MDA-MB-435 cells; assay type: functional
# [34] = test system: MDA-MB-468; experiment: Induction of nuclear DNA damage in human MDA-MB-468 cells assessed as increase in gammaH2A.X expression after 5 to 24 hrs by Western blotting analysis; assay type: functional, cell-based
# [35] = test system: MIA PaCa-2; experiment: Induction of nuclear DNA damage in human MIAPaCa2 cells assessed as increase in gammaH2A.X expression after 5 to 24 hrs by Western blotting analysis; assay type: functional, cell-based
# [36] = test system: MDA-MB-468; experiment: Induction of nuclear DNA damage in human MDA-MB-468 cells assessed as increase in gammaH2A.X expression at 2 uM by Western blotting analysis; assay type: functional, cell-based; conditions: TDE = time-dependent effect
# [37] = test system: MIA PaCa-2; experiment: Induction of nuclear DNA damage in human MIAPaCa2 cells assessed as increase in gammaH2A.X expression at 2 uM by Western blotting analysis; assay type: functional, cell-based; conditions: TDE = time-dependent effect
# [38] = Cell cycle arrest in human MIAPaCa2 cells assessed as increase of […] cells at 2 uM after 24 to 72 hrs by flow cytometry; assay type: functional, cell-based; conditions: MIA PaCa-2; method in brief: as §2
# [39] = Cell cycle arrest in human MIAPaCa2 cells assessed as accumulation at G2/M phase at 2 uM after 24 to 48 hrs by flow cytometry; assay type: functional, cell-based; conditions: MIA PaCa-2; method in brief: as §2
# [40] = Cell cycle arrest in human MIAPaCa2 cells assessed as accumulation at S phase at 2 uM after 24 hrs by flow cytometry; assay type: functional, cell-based; conditions: MIA PaCa-2; method in brief: as §2
# [41] = test system: MDA-MB-231; experiment: Ratio of IC50 for mitochondrial DNA-deficient human MDA-MB-231 rho theta-W02 cells to IC50 for wild type human […]; assay type: functional
# [42] = test system: MDA-MB-435; experiment: Ratio of IC50 for mitochondrial DNA-deficient human MDA-MB-435 rho theta-W02 cells to IC50 for wild type human MDA-MB-435 cells; assay type: functional
# [43] = test system: MDA-MB-435; experiment: Ratio of IC50 for mitochondrial DNA-deficient human MDA-MB-435 rho theta-W01 cells to IC50 for wild type human MDA-MB-435 cells; assay type: functional
# [44] = Drug uptake in nucleus of human MIAPaCa2 cells at 10 uM after 18 hrs using […] staining by laser-scanning confocal microscopy; assay type: ADME, cell-based; conditions: mia paca-2, 18 h
# Method in brief: (§3)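 Cells on glass coverslips, adhered overnight, exposed 18 h at 10 μM. Fixed in 3.7% formaldehyde 15 min at RT, permeabilized in ice-cold acetone 5 min at −20 °C, blocked in 1% BSA/PBS. Anti-TPP antisera and anti-complex I antibody (1:1000) overnight at 4 °C, then Cy5/Cy3 secondaries (1:200) 2 h. Imaged by scanning confocal microscopy.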
# [45] = Drug uptake in cytoplasm of human MIAPaCa2 cells at 10 uM after 18 hrs using […] staining by laser-scanning confocal microscopy; assay type: ADME, cell-based; conditions: mia paca-2, 18 h; method in brief: as §3
# [46] = Drug uptake in mitochondria of human MIAPaCa2 cells at 10 uM after 18 hrs using […] staining by laser-scanning confocal microscopy; assay type: ADME; conditions: mia paca-2, 18 h; method in brief: as §3
structure (smiles),measurement,setting,value
O=C(CCCc1ccc(N(CCO)CCO)cc1)NCCC[P+](c1ccccc1)(c1ccccc1)c1ccccc1,IC50,[1],80 µM
CCCC[P+](CCCC)(CCCC)CCCNC(=O)CCCc1ccc(N(CCCl)CCCl)cc1,IC50,[1],35 µM
O=C(O)CCCc1ccc(N(CCCl)CCCl)cc1 [CHLORAMBUCIL],inhibition in vivo at 10 mg/kg,[2],61.5%
same,IC50,[3],67.5 µM
same,fold change (FC),[4],2.6
same,fold change (FC),[5],2.5
same,Activity,[6],tde
same,Activity,[7],tde
same,Activity,[8],Active
same,Activity,[9],Active
same,IC50,[10],> 200 µM
same,IC50,[11],> 200 µM
same,IC50,[12],> 200 µM
same,IC50,[13],> 100 µM
same,IC50,[14],78.3 µM
same,IC50,[15],238 µM
same,IC50,[16],> 200 µM
same,IC50,[17],248 µM
same,IC50,[18],162 µM
same,IC50,[19],192 µM
same,IC50,[20],43.8 µM
same,IC50,[21],150 µM
same,IC50,[22],> 200 µM
same,IC50,[1],73.3 µM
O=C(CCCc1ccc(N(CCCl)CCCl)cc1)NCCC[P+](c1ccccc1)(c1ccccc1)c1ccccc1.O=C([O-])C(F)(F)F,Ratio IC50,[23],>40
same,Ratio IC50,[24],36.5
same,Ratio IC50,[25],>40
same,Ratio IC50,[26],27.4
same,Ratio IC50,[27],43.4
same,Ratio IC50,[28],14.3
same,Ratio IC50,[29],79.9
same,Ratio IC50,[30],25.8
same,Ratio IC50,[31],54.8
same,Ratio IC50,[32],7.7
same,Ratio IC50,[33],50
same,Activity,[34],Dose-dependent effect
same,Activity,[35],Dose-dependent effect
same,inhibition in vivo at 10 mg/kg,[2],45%
same,IC50,[3],0.6 µM
same,fold change (FC),[4],1.2
same,fold change (FC),[5],2.9
same,Activity,[36],tde
same,Activity,[37],tde
same,Activity,[38],Active
same,Activity,[39],Active
same,Activity,[40],Active
same,Ratio IC50,[41],>2.1
same,Ratio IC50,[42],11.7
same,Ratio IC50,[43],5
same,IC50,[10],> 20 µM
same,IC50,[11],35 µM
same,IC50,[12],15 µM
same,Drug uptake,[44],Not Active
same,Drug uptake,[45],Active
same,Drug uptake,[46],Active
same,IC50,[13],2.5 µM
same,IC50,[14],1.6 µM
same,IC50,[15],6.5 µM
same,IC50,[16],7.3 µM
same,IC50,[17],5.7 µM
same,IC50,[18],11.4 µM
same,IC50,[19],2.4 µM
same,IC50,[20],1.7 µM
same,IC50,[21],3 µM
same,IC50,[22],9.5 µM
O=C(CCCc1ccc(N(CCCl)CCCl)cc1)NCCC[P+](C1CCCCC1)(C1CCCCC1)C1CCCCC1,IC50,[1],40 µM
